# Test results as given in the RNAGym collection of RNA variant scans (doi:10.1126/science.aae0568).
# Variants at the floor of the assay were thinned out.
# B1: tRNA (parent)
# chain: GUUCCGUUGGCGUAAUGGUAACGCGUCUCCCUCCUAAGGAGAAGACUGCGGGUUCGAGUCCCGUACGGAACG
# Variants of: B1
# Assay: yeast fitness relative to wild type (ratio to wild type); higher = fitter; tRNA-Arg(CCU), competitive growth, 37 C, YPD
# Procedure, shortened: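 Start and end populations of a pooled competition were compared by 100-nucleotide paired-end sequencing of gene amplicons. The Saccharomyces cerevisiae strains carried tRNA-Arg(CCU) gene variants at the native genomic locus, synthesised with a 3% per-site mutation rate at 69 sites, and competed in YPD at 37°C for 24 hours in six parallel replicates. Darwinian fitness relative to wild type was based on the change in genotype frequencies. Genotypes required ≥ 100 starting reads, and estimates < 0.5 were set to 0.5.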
row,Variant,yeast fitness
1,GUUCCGUUGGCGUUAUGGUAACGCGUCUUCCUCCUAUGGAGAAGACUGCGGGUUCGAGUCCCGUACGGUACG [A14U C29U A37U A69U],≤ 0.5
2,GUUCCGUUGGCGUUAUGGUAACGCGUGUCCCUCCUAAGGAGAAGACUGCGGGUUCGUGUCCCGUACGGAACG [A14U C27G A57U],0.527
3,GUUCCGUUGGCGUUAUGGUAAUGCAUCUCCCUCCUAAGGAGAAGACUGCGGGUUGGAGUUCCGUACGGAACG [A14U C22U G25A C55G C60U],≤ 0.5
4,GUUCCGUUGGCGUUAUGGUAACGCGUCUCACUCCUAAGGAGAAGACUGCGGGUUAGAGUCCAGUACGGAACG [A14U C30A C55A C62A],0.578
5,GUUCCGUUGGCGUUAUGGUAACGCGUCUCUCUCCUAAGGAGGAGACUGCGGGUUCGAGUCCCGUAGGGAACG [A14U C30U A42G C66G],≤ 0.5
6,GUUCCGUUGGCGUUAUGGUAACGGGUCUCCCUCCUGAGGAGAAGACUGCGGGUUCGAGUCCCGUACGUAACG [A14U C24G A36G G68U],≤ 0.5
7,GUUCCGUUGGCGUUAUGGUAACGGGGCUCCCUCCUAAGGAGAAGACUGCGGGUUCCAGUCCCGUACGGAACG [A14U C24G U26G G56C],≤ 0.5
8,GUUCCGUUGGCGUUAUGGUAACGCGUUUCCCUCCUAAGGAGAAGACUGCGGGUUGGAGUCCCGUACGCAACG [A14U C27U C55G G68C],≤ 0.5
9,GUUCCGUUGGCGUUAUGGUAACGCGUCUCACUCCUAAGGAGAAGACUGCGGGUUCGAGUCCCGUAUGGAGCG [A14U C30A C66U A70G],0.64
10,GUUCCGUUGGCGUUAUGGUAACGGGUCUCCCUCCUAAGGAGAAGAGUGCGGAUUCGAGUCCCGUACGGAACG [A14U C24G C46G G52A],≤ 0.5
11,GUUCCGUUGGCGUUAUGGUAACGCGUCUCGCUACUAAGGAGAAGACUGCGGGUUCGAGUCCCGUACGGAACG [A14U C30G C33A],0.529
12,GUUCCGUUGGCGUUAUGGUAACGUGUCUCCCUACUAAGGAGAACACCGCGGGUUCGAGUGCCGUACGGAACG [A14U C24U C33A G44C U47C C60G],≤ 0.5
13,GUUCCGUUGGCGUUAUGGUAACGGGUCUCCCUCCUAAGGAAAAAACUGCGGGAUCGAGUCCCGUAUGGAACG [A14U C24G G41A G44A U53A C66U],0.533
14,GUUCCGUUGGCGUUAUGGUAACGCGUCUCUCUCCUAAGGAGAAGAUUGCGGCUUCGAGUCCCGUACGGUACG [A14U C30U C46U G52C A69U],≤ 0.5
15,GUUCCGUUGGCGUUAUGGUAAGGCGUCUCCCUCCUAAGGAGAUGACUGCGGGUUCGCGUCCCCUAUGGAACG [A14U C22G A43U A57C G63C C66U],≤ 0.5
16,GUUCCGUUGGCGUUAUGGUAACGCGUUUCCCUCCUAAGGAGAAGACUGCGGGUUCGAGUCCCGUACGGAACG [A14U C27U],0.594
17,GUUCCGUUGGCGUUAUGGUAACGCGUAUCCCUCCUAAGGAGAAGACUGCGGGUUCGAGUCCCGUACGGAACG [A14U C27A],0.76
18,GUUCCGUUGGCGUUAUGGUAACGCGUCUCACCCCUAAGGAGAAGACUGCGGGUUCGAGUCCCGUACGGAACG [A14U C30A U32C],≤ 0.5
19,GUUCCGUUGGCGUUAUGGUAACGCGUCUCACUCCUAAGGAAAAGACUGCGGGUUCCAGUCCCGUACGGAACG [A14U C30A G41A G56C],≤ 0.5

row,Variant,yeast fitness
1,GUUCCGUUGGCGUUAUGGUAACGCGUCUACCUCCUAAGGAGAAGACUGAGGGUUCGAGUCCCGUACGGAACG [A14U C29A C49A],≤ 0.5
2,GUUCCGUUGGCGUUAUGGUAACGUGUCUCCCUACUAAGGAGAACACCGCGGGUUCGAGUCCCGGACGGAACG [A14U C24U C33A G44C U47C U64G],≤ 0.5
3,GUUCCGUUGGCGUUAUGGUAACGGGUCUCCAUCCUAAGGGGAACACUGCGGGUUCGAGUCCCGUACGGAACG [A14U C24G C31A A40G G44C],≤ 0.5
4,GUUCCGUUGGCGUUAUGGUAACGCGUCUCUCCCCUAAGGAGAAGACUGCGGGUUCGAGUCCCGGACGGAACG [A14U C30U U32C U64G],≤ 0.5
5,GUUCCGUUGGCGUUAUGGUAACGGGUCUCCCUCCUUAGGAGAAGACUGCGGGUUCGAGUCCCGUACGGAACG [A14U C24G A36U],≤ 0.5
6,GUUCCGUUGGCGUUAUGGUAACGGGUCUCCCUCCUAAGGAAAAAACUGCGGGAUCGAGUCCCGUAUGCAACG [A14U C24G G41A G44A U53A C66U G68C],≤ 0.5
7,GUUCCGUUGGCGUUAUGGUAACGGGUUUCCCUCCUAAGGAGAAGACUGCGGGUGCGAGUCCCGUACGGAACG [A14U C24G C27U U54G],≤ 0.5
8,GUUCCGUUGGCGUUAUGGUAACGCGUCUUCCUCCUAAGGAGAAGACUGCGGGUUUGAGUCCCGUACGGAACG [A14U C29U C55U],≤ 0.5
9,GUUCCGUUGGCGUUAUGGUAACGCGUCUCAGUCCUAAGGACAAGACUGCGGGUUCGAGUCCCGUACGGAUCG [A14U C30A C31G G41C A70U],≤ 0.5
10,GUUCCGUUGGCGUUAUGGUAACGCGUCUCGCUCCUAAGGAGAAGACUGCGCGUUCGAGUCCCGUACGGAACG [A14U C30G G51C],≤ 0.5
11,GUUCCGUUGGCGUUAUGGUAACGGGUCUCCCUCCUAAGGAAAAAACUGCGGGAUCGAGUCCCGUACGGAACG [A14U C24G G41A G44A U53A],0.55
12,GUUCCGUUGGCGUUAUGGUAACGUGUCUCCCUCCUAAGGAGAAGACUCCGGGUUCGAGUCCCGUACGGAACG [A14U C24U G48C],≤ 0.5
13,GUUCCGUUGGCGUUAUGGUAAUGCGUCUCCCUCCUAAGGUGAACACUGCGGGUUCGAGUCCCGUACGGAACG [A14U C22U A40U G44C],≤ 0.5
14,GUUCCGUUGGCGUUAUGGUAACGUGUCUCCCUACUAAGGAGAACACCGCGGGUUCGAGUCCCGUACGGAACG [A14U C24U C33A G44C U47C],0.534
15,GUUCCGUUGGCGUUAUGGUAACGCGUUUCCCUUCUAAGGAGAAGACUGCGAGUUCGAGUCCCGUACAGAACG [A14U C27U C33U G51A G67A],≤ 0.5
16,GUUCCGUUGGCGUUAUGGUAACGCGUGUCCCUCCUAAGGAGAAGACUGCGGGUUCGAGUCCCGUAUGGAACG [A14U C27G C66U],≤ 0.5
17,GUUCCGUUGGCGUUAUGGUAACGCGUGUCCCUCCUGAGGAGAAGAAUGCGGGUUCGAGACCCGUACGGAACG [A14U C27G A36G C46A U59A],0.52
18,GUUCCGUUGGCGUUAUGGUAACGGGUCUCCCUCCUAAGGAGAAGACUGCGGGUUCGAAUCCCGUACGGAACG [A14U C24G G58A],0.561
